# Screens deposited in PubChem BioAssay by The Scripps Research Institute Molecular Screening Center.
# M5 antag: antagonists of human muscarinic M5 receptor (CHRM5); CHO-hM5 cells, Fluo-8 calcium fluorescence, ACh EC80; inhibition, % at 3 µM; 360,000 tested, 0.59% active;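 active means inhibition above a per-plate cutoff, the mean of that plate's test compounds plus 3 SD, cut at about 27% in these data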;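 further: 0% = acetylcholine EC80 with DMSO and 100% = DMSO without agonist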
# CHRM5 PAM: CHRM5 positive allosteric modulation. activation, % at 3 µM. 360,000 tested, 0.3% active. CHO-K1 hM5, Fluo-8 calcium, ACh EC20 PAM; 0% = ACh EC20, 100% = ACh EC100;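 active means activation above the run cutoff, the mean activation of all test compounds plus 3 SD, cut at about 18% in these data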
#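 System – CHO-K1 hM5 cells · Compound – 3 µM, single dose · Incubation – compound preincubation 140 s before EC20 acetylcholine addition · Technique – Fluo-8 calcium fluorescence · Measure – Max/basal fluorescence ratio as % of EC20–EC100 ACh window · Benchmarks – low control EC20 acetylcholine (0%), high control EC100 acetylcholine (100%) · Replication – singlicate, one well per test compound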
# M5 ag: CHRM5 agonism in calcium assay; P08912; CHO-K1 hM5 cells, Fluo-8 calcium fluorescence; 0% DMSO wells, 100% maximal acetylcholine response; activation, % at 3 µM; 360,000 tested, 0.19% active; AID 624037;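 active means activation above the run's mean over test compounds plus 3 SD, cut at about 23% in these data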;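 further: signal is peak over basal fluorescence ratio across the kinetic read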
# M4 PAM: potentiates acetylcholine response at human M4 receptor. P08173. CHO-K1 hM4/Gqi5, Fluo-8 calcium fluorescence, ACh EC20; 0% = ACh EC20, 100% = maximal ACh. activation, % at 3 µM. 360,000 tested, 0.4% active. AID 624126;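 active means activation above its plate's cutoff, the mean activation of sample wells plus 3 SD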
# Target sequence (P08173 whole entry, looked up): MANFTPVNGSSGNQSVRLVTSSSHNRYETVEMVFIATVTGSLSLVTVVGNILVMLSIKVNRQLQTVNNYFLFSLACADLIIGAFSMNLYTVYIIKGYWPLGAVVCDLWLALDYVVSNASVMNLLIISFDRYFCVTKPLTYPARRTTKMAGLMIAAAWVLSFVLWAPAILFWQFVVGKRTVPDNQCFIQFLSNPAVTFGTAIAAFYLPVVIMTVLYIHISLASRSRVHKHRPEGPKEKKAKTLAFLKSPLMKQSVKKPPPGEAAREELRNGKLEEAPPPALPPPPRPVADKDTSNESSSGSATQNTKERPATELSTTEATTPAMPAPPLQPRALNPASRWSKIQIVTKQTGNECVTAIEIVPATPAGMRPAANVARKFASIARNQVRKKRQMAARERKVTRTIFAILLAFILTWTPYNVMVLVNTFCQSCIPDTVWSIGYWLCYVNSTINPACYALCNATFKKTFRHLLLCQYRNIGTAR
# CHRM4 antagonist: CHRM4 antagonism in calcium assay; P08173; CHO-hM4 cells, ACh EC80, Fluo-8 calcium fluorescence; inhibition, % at 3 µM; 360,000 tested, 0.73% active; AID 624125;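 active means inhibition above its plate's cutoff, the mean inhibition of sample wells plus 3 SD, cut at about 27% in these data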;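 further: 0% = acetylcholine EC80 with DMSO and 100% = DMSO without agonist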
# M4 ag: CHRM4 agonism in calcium assay. CHO-K1 hM4/Gqi5, Fluo-8 calcium fluorescence; vehicle 0%, full acetylcholine response 100%. P08173. activation, % at 3 µM. 360,000 tested, 0.14% active;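 active means activation above the run mean over all test wells plus 3 SD, cut at about 32% in these data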;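 further: peak over basal fluorescence ratio per well then scaled between controls; 0% = DMSO wells and 100% = acetylcholine at EC100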
# * hit, by the source's call. Shown are actives, neighbours in structure and some others; about 1.9% of the full set was active somewhere.
SMILES,M5 antag,CHRM5 PAM,M5 ag,M4 PAM,CHRM4 antagonist,M4 ag
CCOC(=O)C1(C)CCN1C(=O)c1ccc(C(C)(C)C)cc1 (stereo unspecified),3,-4,0,0,-8,3
O=C(Nc1ccc(Cl)cc1)c1ccc(CN2CCc3ccccc3C2)cc1,4,-2,-8,-8,12,3
COc1ccc(NC(=O)c2nc(S(=O)(=O)Cc3cccc(C)c3)ncc2Cl)c(OC)c1,17,-5,-3,-7,11,0
C#Cc1cccc(Nc2nc(NCc3ccccc3)nc3ccsc23)c1,23,-18,3,-11,27*,11
CCCCCCCCCCCCN1[C@@H](CC(C)=O)c2cc(F)ccc2S1(=O)=O,0,-1,0,8,-9,1
CCOC(=O)c1c(-c2ccc(C)o2)csc1NC(=O)CN(C)CC(=O)Nc1ccc(C)cc1,15,-6,-3,-21,31*,6
O=C(NCc1ccccn1)c1[nH]c(C(F)(F)F)nc1-c1ccccc1,6,-4,2,-1,1,0
Cc1c(CCOC(=O)C23CC4CC(CC(C)(C4)C2)C3)sc[n+]1Cc1ccccc1,98*,-23,-6,-21,69*,0
CCOc1ccccc1-c1cc(C(=O)Nc2ccc(C(=O)O)cc2)c2ccccc2n1,3,-3,-4,14*,-26,1
COc1ccc(CN2CCC(C(=O)c3cccc(Cl)c3)CC2)cc1,19,-8,-8,-1,-11,1
CCN(CC)C(=O)CSc1ccc(C(F)(F)F)cc1[N+](=O)[O-],8,-4,-2,8,-7,2
O=c1c(Cc2ccccc2)c(O)ccn1CCc1cnc[nH]1,0,12,-5,0,1,1
CSc1nsc(SC)c1C(=O)NC(=O)Nc1cccnc1,-11,22*,4,3,-3,0
Cn1nc(C(C)(C)C)c([N+](=O)[O-])c1C(=O)NC(C)(C)C,5,4,1,32*,1,1
CC(C)n1c(=O)[nH]c2ccccc21,-1,-2,1,1,2,1
Cn1nc(C(C)(C)C)c([N+](=O)[O-])c1C(=O)Nc1ccccc1,15,-15,0,4,-5,3
CCOC(=O)N1CCN(C(=O)CSCC(=O)Nc2nc(-c3ccc(-c4ccccc4)cc3)cs2)CC1,44*,-22,8,-9,5,19
NC(=O)CC(NC(=O)Cc1cccc2ccccc12)c1ccc(NC2CCCC2)c([N+](=O)[O-])c1 (stereo unspecified),3,-2,2,3,1,1
CCc1ccc(NC(=O)C2CCN(S(=O)(=O)c3ccc4c(c3)NC(=O)C(C)S4)CC2)cc1 (stereo unspecified),34*,-16,-3,-16,10,10
CS(=O)(=O)N1CCCC(c2nc(-c3ccc(S(=O)(=O)NCc4ccccc4)cc3)no2)C1 (stereo unspecified),29*,-16,12,-28,33*,26
C(#Cc1ccccc1)C[N+]1(CC#Cc2cccc3ccccc23)CCCC1,29*,-20,-10,-14,5,1
CCOC(=O)[C@H]1[C@H]2COc3ccccc3[C@@H]2N2C(=O)c3ccccc3NC(=O)[C@@]12C,17,-16,-11,-11,2,2
CC1=NNC(=O)/C1=C\c1cn(-c2ccccc2)nc1-c1ccccc1,32*,6,28*,-18,39*,12
CCCCCCCC/C=C\CCCCCCCC(=O)NCCc1ccc(O)c(O)c1,-3,19*,3,1,11,0
COc1ccccc1C(=O)CSc1ccccn1,27*,-16,0,-11,12,10
CC1CCCCC12NC(=O)N(CC(=O)NCCc1c[nH]c3ccccc13)C2=O (stereo unspecified),-1,0,-2,-2,-2,2
CCCCN(CC)C(=O)c1cc2cc3ccc(OC)cc3nc2o1,-1,42*,17,14,5,3
CCC(C#CCN1CCCCC1)(CC)OCCC#N,24,-22,-8,-14,25,1
